Screening results from PubChem.
Cl transport mod: KCC2 cotransporter modulators, thallium flux, primary screen, cell-based, HEK293 KCC2, FluoZin-2 fluorescence, MLSMR; actives 2.2% (n = 190,000); KCC2 cells, thallium flux FluoZin-2 fluorescence; B-score of Tl+ flux slope (higher = more flux/activation; lower = inhibition) at 10 µM;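 active means thallium flux slope and its plate-corrected score both differing from the plate sample mean at a set confidence after two filtering rounds, in either direction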;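 further: slope of fluorescence scaled to starting intensity during 10 to 20 s after thallium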
hERG rescue: hERG rescue from dofetilide block, primary screen, cell-based, CHO-hERG, FluxOR thallium flux, dofetilide IC70; Voltage-gated inwardly rectifying potassium channel KCNH2 (Homo sapiens), Q12809; dofetilide IC70 present; activation (rescue from dofetilide block), less the hit threshold, % at 10 µM; actives 0.51% (n = 310,000); AID 1511, 2009;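 active means activation above the mean of controls blocked by dofetilide plus 5 SD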;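 further: thallium influx through hERG after potassium depolarization seen as dye fluorescence rise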
KCNK9 block: KCNK9 potassium channel inhibitors, primary screen, HEK293 cells, thallium flux; actives 1.2% (n = 310,000); FluxOR thallium flux fluorescence; hits give low values; Potassium channel subfamily K member 9 (Homo sapiens), Q9NPC2; B-score at 10 µM;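 active means ratio B-score over 3 SD below the library mean, with starting fluorescence within 5 SD of its mean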;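 further: negative B-score means less thallium flux so channel inhibition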
Target sequence (Q9NPC2 whole entry, looked up): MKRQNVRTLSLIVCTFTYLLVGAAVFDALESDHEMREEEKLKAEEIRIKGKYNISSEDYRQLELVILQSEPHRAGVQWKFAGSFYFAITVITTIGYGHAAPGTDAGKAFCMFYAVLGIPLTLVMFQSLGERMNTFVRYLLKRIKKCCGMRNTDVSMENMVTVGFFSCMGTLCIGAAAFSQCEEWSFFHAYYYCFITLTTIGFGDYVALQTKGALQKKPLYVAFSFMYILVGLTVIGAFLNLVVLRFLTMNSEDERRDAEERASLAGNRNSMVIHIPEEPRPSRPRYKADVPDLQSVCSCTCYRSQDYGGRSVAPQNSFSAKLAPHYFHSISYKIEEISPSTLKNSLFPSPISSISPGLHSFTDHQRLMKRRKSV
KCNK3 block: human KCNK3 channel inhibitors, primary screen, CHO cells, FluxOR thallium flux, B-score; actives 0.84% (n = 340,000); B-score at 10 µM; Potassium channel subfamily K member 3 (Homo sapiens), O14649; FluxOR fluorescence; hits give low values;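 active means B-score under library mean minus 4 SD, starting fluorescence ratio at most library mean plus 5 SD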;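 further: more negative B-score means stronger inhibition of thallium flux through KCNK3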
KCNQ1 act: potentiators or activators of KCNQ1 channel, primary screen, cell-based, thallium flux, high-throughput; Potassium voltage-gated channel subfamily KQT member 1 (Homo sapiens), P51787; CHO-K1 KCNQ1, thallium flux FluxOR fluorescence; hits give high values; B-score at 10 µM; actives 0.35% (n = 310,000);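 active means fluorescence ratio B-score, a plate-corrected score, at least three library SD, with initial intensity B-score within 5 SD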
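Assay system: CHO-K1 cells stably expressing KCNQ1. Medium: assay buffer for compound exposure, DMSO matched across wells. Timing: 37 °C overnight plating, 90-min dark dye load, 20-min compound pretreatment. Signal: kinetic FluxOR fluorescence, 10 s baseline plus 110 s post-stimulus.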
KCNQ1 inh: inhibitors of human KCNQ1 channel, primary screen, cell-based, thallium flux, high-throughput; CHO-K1 KCNQ1, FluxOR thallium flux fluorescence; hits give high values; B-score at 10 µM; actives 1.3% (n = 310,000);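 active means compounds whose thallium flux B-score, printed positive for inhibition, exceeds three library SD while starting fluorescence stays within three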;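 further: channel opened by potassium depolarization with thallium stimulus after 20 min compound exposure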
Numbers without * were called inactive; i = inactive; x = not tested or not shown. Only some compounds are listed: those with a hit (about 4.1% of all), similar ones and a draw of the others.

SMILES	Cl transport mod	hERG rescue	KCNK9 block	KCNK3 block	KCNQ1 act	KCNQ1 inh
O=[N+]([O-])c1ccc(N2CCN(c3cccc(Cl)c3)CC2)nc1	x	-2.7	-6.6*	i	i	i
O=C(Nc1ccc(C(=O)O)cc1)Nc1cccc([N+](=O)[O-])c1	-0.0491	-8.3	i	i	i	7*
ClCc1nc2ccccc2c2ccccc12	x	-10.2	i	i	i	i
O=C(Nc1ccc(C(=O)N2CCN(c3ccccc3)CC2)cc1)C1=CSCCO1	x	-6.8	i	i	i	i
C=CCC(O)(CC=C)CNC(=O)C1CCC(=O)N(CCCc2ccccc2)C1 (centres undefined)	x	6.7*	i	i	i	i
CCCCNC(=O)COC(=O)c1c2c(nc3ccccc13)/C(=C/c1cccs1)CC2	0.324	x	x	i	x	x
CC(C)(C)Cc1nnc(NC(=O)c2ccco2)s1	x	17.6*	i	i	i	i
CC1=C(c2ccccc2)C(O)(c2ccccc2)C(C)C1=O (centres undefined)	x	x	x	i	x	x
COCCN(CCOC)c1nc(S(=O)(=O)c2ccc(C)cc2)c(Cl)s1	-0.524	-5.0	-7.82*	i	i	i
Cc1cccc(N2CCN(C(=O)c3nn(C)c4c3CS(=O)(=O)c3ccccc3-4)CC2C)c1 (centres undefined)	x	-10.8	i	i	i	i
COc1ccc2oc(C(=O)N(Cc3ccco3)Cc3cccs3)c(C)c2c1	x	-16.5	i	i	i	9*
CCOc1cc(N2CCOCC2)c(OCC)cc1NC(=O)CN1C(=O)NC(Cc2ccccc2)C1=O (centres undefined)	-0.448	-7.7	i	i	i	i
CCc1ccc(/C=C2/SC(=S)N(CC(=O)Nc3nc4ccccc4s3)C2=O)cc1	4.92*	-8.9	i	i	i	i
CCCCN=C(NNc1ccc(Br)cc1)C(=O)OCC	-1.58	-5.8	-7.57*	i	i	i
Cc1c(/C(O)=C2\C(=O)C(=O)N(CCCN(C)C)C2c2ccco2)cnn1-c1ccccc1 (centres undefined)	x	x	x	i	x	x
Cn1cc(S(=O)(=O)N2CCCC2)cc1C(=O)O	x	x	x	i	x	x
O=c1c(/C=C(\O)c2ccc(F)cc2)nc2ccccc2n1-c1ccccc1	-0.231	-1.7	i	i	i	6*
N=C1/C(=C\c2ccc(-c3cccc(Cl)c3)o2)C(=O)N=C2SC=C(c3ccccc3)N12	0.396	-4.9	i	i	8*	i
CN1OC[C@@H]2CN(C(=O)CCc3ccccc3)[C@H](c3cccc(N4CCOCC4)c3)C[C@@H]21	x	x	x	i	x	x
CCOc1ccc(NC(=O)CN(C)C(=O)c2c(C)nn(Cc3ccccc3Cl)c2C)cc1OCC	x	x	x	i	x	x
Oc1c(Br)cc(Br)cc1C=Nc1ccc2[nH]ncc2c1	-1.04	5.4*	-7.69*	i	10*	i
COc1cc(/C=C2\C(=N)N3N=C(S(C)(=O)=O)SC3=NC2=O)ccc1OS(=O)(=O)c1ccccc1	x	-21.2	i	x	i	i
CCCCC(=O)N1CCN(c2nc3ccc(OCC)cc3s2)CC1	x	-2.8	i	i	i	i
c1ccc(-c2cc(N3CCOCC3)nc3ccccc23)cc1	0.201	-5.1	i	i	i	6*
CC(NC(=O)NC1CCCCC1)c1ccc2c(c1)OCO2 (centres undefined)	2.01	10.6*	i	i	i	i
Nn1c(SCC(=O)Nc2ccccc2)nnc1C1CCCCC1	x	-6.6	i	i	i	i
CC(C)c1nc2sc3ccccc3c(=O)c2c(=O)n1Cc1ccccc1	-1.49	-3.2	i	i	i	6*
